# Paper PMC5159300 (Cell chemical biology, 2016)
# Read-outs that look alike come from different tables or passages of the source.
# Legend:
# cytochrome bc1 [1] = target: cytochrome bc1 (Candida albicans, UniProt P0C8L0); assay: Cytochrome bc1 enzymatic activity in purified C. albicans mitochondria; assay type: biochemical; details: for Extent of inhibition of C. albicans cytochrome bc1 activity: maximal effect
# [2] = test system: C. albicans wild-type (SC5314); assay: Emergence of fluconazole-resistant colonies on agar plates; assay type: cell-based, Candida albicans
# C. albicans SC5314 [3] = assay: Clonogenic survival in liquid culture; assay type: cell-based, Candida albicans; details: for Effect on growth and viability as single agent: 32 mg/L fluconazole alone or 10 μM Inz-5 alone
# [4] = test system: C. albicans CaCi-2 and rip1Δ/Δ; assay: Mouse systemic infection; assay type: in vivo, Balb/C mice; details: low inoculum of CaCi-2 or rip1Δ/Δ; fluconazole 24 mg/kg IP for 3 days
# HepG2 cells = assay: Mammalian cell respiration toxicity; assay type: cell-based; details: Homo sapiens, HepG2, read-out: IC50 toxicity to respiring HepG2 cells
# How it was run: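 HepG2 cells were passaged in high-glucose DMEM, washed and resuspended in glucose-free DMEM with 10 mM galactose to force respiration, then seeded at 10,000 cells/well. After 72 hr with test compound, cellular ATP was measured by luminescent assay (reagent at 1:5 dilution) as a proxy for growth. IC50 was averaged from at least 2 independent experiments.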
# malarial cytochrome B = details: ref Hughes et al., 1998; cited from earlier work
# human cytochrome bc1 [5] = target: T1, human cytochrome bc1 (Homo sapiens, UniProt P00156); assay: biochemical
# C. albicans CaCi-2 = assay type: cell-based, Candida albicans; details: in the presence of fluconazole; SAR statement
# Plasma stability = assay type: in vitro ADME, human
# [6] = Mouse liver microsome stability; assay type: in vitro ADME; details: 15 minute incubation at 37 C
# C. albicans SC5314 [7] = assay: Diffusion halo assay on agar plates with various carbon sources; assay type: cell-based, Candida albicans; details: 10 μg disc
# How it was run: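 SC5314 cells were spread on agar plates with different carbon sources. These included 80% fetal bovine serum as nutrient source (~0.1-0.2% glucose), high (2%) glucose, galactose and non-fermentable sources. A filter disc carried 10 μg test compound in DMSO or DMSO alone. The zone of growth inhibition was scored.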
# C. albicans = assay: Co-culture of C. albicans with mouse bone-marrow-derived macrophages; assay type: cell-based, Candida albicans; details: 5 μM
# Scedosporium prolificans = assay: Single-agent growth inhibition of Scedosporium prolificans; assay type: cell-based; details: enhanced under respiratory growth conditions
# Aspgerillus terreus = assay: Single-agent growth inhibition of Aspgerillus terreus; assay type: cell-based; details: enhanced under respiratory growth conditions
# Rhizopus oryzae = assay: Single-agent growth inhibition of Rhizopus oryzae; assay type: cell-based; details: enhanced under respiratory growth conditions
# cytochrome bc1 [8] = target: cytochrome bc1 (Saccharomyces cerevisiae, UniProt P00163); assay: Cytochrome bc1 enzymatic activity in purified yeast mitochondria; assay type: biochemical; details: read-out: IC50 cytochrome bc1 inhibition; S. cerevisiae mitochondria, wild type
# S. cerevisiae (BY4741) = assay type: cell-based
# C. albicans (SC5314) = assay: C. albicans growth in media with glucose or glycerol as carbon source; assay type: cell-based, Candida albicans
# How it was run: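 Growth compared in synthetic medium of yeast nitrogen base with complete amino acid supplement, containing either 2% glucose or 2% glycerol as carbon source. Data pooled from two independent experiments.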
# Solubility limit = assay type: physicochemical
# human cytochrome bc1 [9] = target: T1, human cytochrome bc1; details: human IC50 versus C. albicans homolog IC50
# [10] = media containing glycerol as the sole carbon source
# Chain of cytochrome bc1 (Candida albicans, UniProt P0C8L0) (P0C8L0 whole entry): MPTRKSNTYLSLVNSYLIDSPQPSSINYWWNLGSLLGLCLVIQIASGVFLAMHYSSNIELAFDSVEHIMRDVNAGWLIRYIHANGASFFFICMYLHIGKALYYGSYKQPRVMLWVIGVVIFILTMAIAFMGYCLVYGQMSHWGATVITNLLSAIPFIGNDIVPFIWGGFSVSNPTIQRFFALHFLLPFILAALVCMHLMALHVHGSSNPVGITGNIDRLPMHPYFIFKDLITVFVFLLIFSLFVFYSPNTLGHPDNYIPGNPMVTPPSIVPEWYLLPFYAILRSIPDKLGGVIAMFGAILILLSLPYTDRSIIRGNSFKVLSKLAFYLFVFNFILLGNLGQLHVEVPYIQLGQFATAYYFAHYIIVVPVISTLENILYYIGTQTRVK
smiles,measurement,setting,value
COC(=O)Cn1nc(-c2cc(C(F)(F)F)ccc2F)c2ccccc21 [Inz-2],Potency against the fungal enzyme,cytochrome bc1 [1]; compared with Inz-1,significant enhancement of potency
"OC(Cn1cncn1)(Cn1cncn1)c1ccc(F)cc1F [fluconazole, reference compound]",Rate of emergence of resistant colonies,[2]; 64 mg/L fluconazole alone,~ 0.5%
same,Effect on growth and viability as single agent,C. albicans SC5314 [3],slowed growth of the wild-type strain but did not cause a decrease in viability
same,Brain fungal burden,[4],eliminated brain colonization
O=C1C(O)=C([C@H]2CC[C@H](c3ccc(Cl)cc3)CC2)C(=O)c2ccccc21 [atovaquone],IC50,HepG2 cells,12700 nM
same,Potency against the malarial cytochrome B,malarial cytochrome B,low nanomolar potency
same,IC50,human cytochrome bc1 [5],1800 nM
c1ccc(-c2nn(Cc3cnccn3)c3ccccc23)cc1 [Inz-37],Activity against Candida proliferation,C. albicans CaCi-2,retained activity
COC(=O)Cn1nc(-c2ccccc2)c2cccc(C)c21 [Inz-3],Activity against Candida proliferation,C. albicans CaCi-2,beneficial to both the activity and the selectivity
Cn1nnc(Cn2nc(-c3ccccc3)c3ccccc32)n1 [Inz-34],Activity against Candida proliferation,C. albicans CaCi-2,retained activity
Cc1cccc2c(-c3cc(C(F)(F)F)ccc3F)nn(Cc3nnn(C)n3)c12 [Inz-5],Activity against Candida proliferation,C. albicans CaCi-2,sub-micromolar activity
same,Extent of inhibition of C. albicans cytochrome bc1 activity,cytochrome bc1 [1],complete inhibition
same,Plasma stability,Plasma stability; 3 hours of incubation in human serum,fully recovered
same,Compound remaining in mouse liver microsomes,[6],19.5%
same,Effect on colonies,[2]; 10 μM Inz-5 alone,"reduced colony size, but no reduction in the total number of colonies"
same,Effect on emergence of resistant colonies,[2]; 10 μM Inz-5 in combination with 64 mg/L fluconazole,completely abrogated the emergence of resistant colonies
same,Reduction of the number of viable colonies,C. albicans SC5314 [3]; 10 μM Inz-5 in combination with 32 mg/L fluconazole,97%
same,Effect on growth and viability as single agent,C. albicans SC5314 [3],partially slowed growth
same,Growth inhibition in halo assay,C. albicans SC5314 [7]; 80% fetal bovine serum as the nutrient source,slight growth inhibition
same,Growth inhibition in halo assay,"C. albicans SC5314 [7]; amino acids, lactate, or acetate as the carbon source",potent and profound growth inhibition
same,Growth inhibition in halo assay,C. albicans SC5314 [7]; galactose,moderate growth inhibition
same,Growth inhibition in halo assay,C. albicans SC5314 [7]; high glucose,very little growth inhibition
same,Fungal growth in the presence of macrophages,C. albicans; 14-hour co-culture,sharply curtailed fungal growth
same,Escape of C. albicans from macrophages,C. albicans; 2 hours,remained trapped in the phagosome
same,Growth inhibition as a single agent,Scedosporium prolificans,promising growth inhibition
same,Growth inhibition as a single agent,Aspgerillus terreus,promising growth inhibition
same,Growth inhibition as a single agent,Rhizopus oryzae,promising growth inhibition
COC(=O)Cn1nc(-c2ccccc2)c2ccccc21 [Inz-1],IC50,cytochrome bc1 [8],2500 nM
same,Extent of inhibition of C. albicans cytochrome bc1 activity,cytochrome bc1 [1],significant residual activity
same,Resistance conferred by L275S mutation,S. cerevisiae (BY4741); cytochrome B L275S mutant,confer resistance
same,Resistance conferred by P270L mutation,S. cerevisiae (BY4741); cytochrome B P270L mutant,confer resistance
same,Growth inhibition,S. cerevisiae (BY4741); glucose media,only mildly slowing growth
same,Growth inhibition,S. cerevisiae (BY4741); [10],potently inhibited growth
same,Resistance conferred by G143A mutation,"S. cerevisiae (BY4741); yeast cytochrome B G143A mutant, respiratory growth",strong resistance
same,Growth inhibition,C. albicans (SC5314); glucose media,only mildly slowing growth
same,Growth inhibition,C. albicans (SC5314); [10],potently inhibited growth
same,Plasma stability,Plasma stability; incubation of 1 hour at 37 C in human plasma,fully degraded
same,Compound remaining in mouse liver microsomes,[6],< 1%
same,Solubility limit,Solubility limit,32 µM
same,Fold higher IC50 for human than for C. albicans cytochrome bc1,human cytochrome bc1 [9],5.6 fold
